Reference: PMC4824005 (Nature structural & molecular biology, 2015)

Tested on: Shc1 phosphorylated at Tyr239 and Tyr240 in MCF10A cells
Experiment: Immunoblot of dual Shc1 phosphorylation in MCF10A cells
Type: cell-based
Details: 1ng/mL EGF, 3 min
In short: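 MCF10A cells (STR-authenticated, mycoplasma-free) were kept in HuMEC medium and held 16 h in growth-factor-free medium before pretreatment with test compound and EGF stimulation. Cells were lysed in RIPA buffer containing protease and phosphatase inhibitors. Lysates were separated by SDS-PAGE, transferred to nitrocellulose and immunoblotted with phospho-Shc and total Shc antibodies.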

B1: EGF: EGF, used at 1ng/mL to stimulate MCF10A cells (protein, UniProt P01133 23-1207, looked up)
Pro-epidermal growth factor: PQHWSCPEGTLAGNGNSTCVGPAPFLIFSHGNSIFRIDTEGTNYEQLVVDAGVSVIMDFHYNEKRIYWVDLERQLLQRVFLNGSRQERVCNIEKNVSGMAINWINEEVIWSNQQEGIITVTDMKGNNSHILLSALKYPANVAVDPVERFIFWSSEVAGSLYRADLDGVGVKALLETSEKITAVSLDVLDKRLFWIQYNREGSNSLICSCDYDGGSVHISKHPTQHNLFAMSLFGDRIFYSTWKMKTIWIANKHTGKDMVRINLHSSFVPLGELKVVHPLAQPKAEDDTWEPEQKLCKLRKGNCSSTVCGQDLQSHLCMCAEGYALSRDRKYCEDVNECAFWNHGCTLGCKNTPGSYYCTCPVGFVLLPDGKRCHQLVSCPRNVSECSHDCVLTSEGPLCFCPEGSVLERDGKTCSGCSSPDNGGCSQLCVPLSPVSWECDCFPGYDLQLDEKSCAASGPQPFLLFANSQDIRHMHFDGTDYGTLLSQQMGMVYALDHDPVENKIYFAHTALKWIERANMDGSQRERLIEEGVDVPEGLAVDWIGRRFYWTDRGKSLIGRSDLNGKRSKIITKENISQPRGIAVHPMAKRLFWTDTGINPRIESSSLQGLGRLVIASSDLIWPSGITIDFLTDKLYWCDAKQSVIEMANLDGSKRRRLTQNDVGHPFAVAVFEDYVWFSDWAMPSVMRVNKRTGKDRVRLQGSMLKPSSLVVVHPLAKPGADPCLYQNGGCEHICKKRLGTAWCSCREGFMKASDGKTCLALDGHQLLAGGEVDLKNQVTPLDILSKTRVSEDNITESQHMLVAEIMVSDQDDCAPVGCSMYARCISEGEDATCQCLKGFAGDGKLCSDIDECEMGVPVCPPASSKCINTEGGYVCRCSEGYQGDGIHCLDIDECQLGEHSCGENASCTNTEGGYTCMCAGRLSEPGLICPDSTPPPHLREDDHHYSVRNSDSECPLSHDGYCLHDGVCMYIEALDKYACNCVVGYIGERCQYRDLKWWELRHAGHGQQQKVIVVAVCVVVLVMLLLLSLWGAHYYRTQKLLSKNPKNPYEESSRDVRSRRPADTEDGMSSCPQPWFVVIKEHQDLKNGGQPVAGEDGQAADGSMQPTSWRQEPQLCGMGTEQGCWIPVSSDKGSCPQVMERSFHMPSYGTQTLEGGVEKPHSLLSANPLWQQRALDPPHQMELTQ
modifications: Pro-epidermal growth factor
  EGF-stimulated phosphorylation of Shc1 at both Tyr239 and Tyr240: significant phosphorylation of both Tyr239 and Tyr240 was detected
